Experimental data reported in ChEMBL document CHEMBL3525963, “Tissue distribution and elimination of [14C]apixaban in rats” (Drug Metab Dispos, 2011).

Columns and labels:
Assay type in all cases: ADME, organism-based
Parameters in all cases: dose 5 mg/kg, dosed compound name [14C]-apixaban, route oral
Settings in all cases: in vivo
Rattus norvegicus [1] = assay: Biodistribution in female Sprague-Dawley rat pituitary gland at 5 mg/kg, po administered as single dose measured after 4 hrs
Method in brief: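 [14C]apixaban (20 μCi/mL in dosing solution) in 0.5% Tween 80 in Labrafil given by oral gavage to fasted female rats, 206-213 g, at 100 μCi/kg. One rat per time point was euthanized and snap-frozen. Sagittal 40 µm whole-body sections were read by QWBA phosphor imaging against [14C]glucose standards. Results are in µg eq apixaban/g, with LLOQ 0.037 μg eq/g.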

Rattus norvegicus [2] = assay: Biodistribution in male Sprague-Dawley rat kidney cortex at 5 mg/kg, po administered as single dose measured after 24 hrs
Pancreas [3] = assay: Biodistribution in pregnant Sprague-Dawley rat pancreas at 5 mg/kg, po administered as single dose measured after 8 hrs
Method in brief: (§1)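 Pregnant SD rats (270-319 g) were fasted overnight and given one oral gavage of 5 mg/kg (100 μCi/kg) in 0.5% Tween 80 in Labrafil. One rat was euthanized per time point (0.5, 1, 4, 8, 24, 48 h) and the carcass frozen. 40 µm sagittal sections were phosphor-imaged against [14C]glucose standards and results reported as µg eq/g; LLOQ 0.037 µg eq/g.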

Muscle tissue [4] = assay: Biodistribution in female Sprague-Dawley rat muscle at 5 mg/kg, po administered as single dose measured after 8 hrs
Method in brief: (§2)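 [¹⁴C]Apixaban given by oral gavage at 5 mg/kg (100 μCi/kg) in 0.5% Tween 80 in Labrafil (1.0 mg/mL dosing solution) to rats fasted overnight through 4 h post-dose. One rat per time point; carcass frozen in hexane/dry ice. Quantitative whole-body autoradiography used 40 µm sagittal sections and a phosphor imaging plate calibrated with [¹⁴C]glucose standards (0.001–6.5 μCi/g). Read-out in µg eq apixaban/g; LLOQ 0.037 μg eq/g.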

Adrenal gland [5] = assay: Biodistribution in pregnant Sprague-Dawley rat adrenal gland at 5 mg/kg, po administered as single dose measured after 8 hrs
Rattus norvegicus [6] = assay: Biodistribution in fetal liver of pregnant Sprague-Dawley rat at 5 mg/kg, po administered as single dose measured after 0.5 hrs
Method in brief: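 Pregnant rats, 270-319 g and fasted overnight, received [14C]apixaban by oral gavage at 100 μCi/kg in 0.5% Tween 80/Labrafil. One dam per time point was euthanized and frozen in hexane/dry ice. Fetal tissue radioactivity was measured by QWBA on 40 µm sagittal sections calibrated with [14C]glucose standards. Values are in µg eq/g, with LLOQ 0.037 μg eq/g.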

Adrenal gland [7] = assay: Biodistribution in female Sprague-Dawley rat adrenal gland at 5 mg/kg, po administered as single dose measured after 4 hrs; method in brief: as §2
Pancreas [8] = assay: Biodistribution in male Sprague-Dawley rat pancreas at 5 mg/kg, po administered as single dose measured after 4 hrs
Method in brief: (§3)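 [14C]apixaban (1.0 mg/mL, 20 μCi/mL) in 0.5% Tween 80 in Labrafil, given by oral gavage at 100 μCi/kg to male rats (225-252 g) fasted overnight through 4 h post-dose. One rat per time point. Carcasses frozen in hexane/dry ice and cut into 40 µm sagittal sections. QWBA read on phosphor plates against [14C]glucose standards, reported as µg eq/g. LLOQ 0.037 µg eq/g.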

Pancreas [9] = assay: Biodistribution in female Sprague-Dawley rat pancreas at 5 mg/kg, po administered as single dose measured after 1 hr; method in brief: as §2
Blood [10] = assay: Biodistribution in female Sprague-Dawley rat blood at 5 mg/kg, po administered as single dose measured after 24 hrs
Method in brief: (§4)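 Quantitative whole-body autoradiography was run after a single 5 mg/kg (100 μCi/kg) oral gavage to fasted female or pregnant SD rats, one rat per time point. Carcasses were frozen in hexane/dry ice, and 40 µm sagittal sections were dried at −20°C for at least 48 h. Sections were exposed to a phosphor plate alongside [14C]glucose standards (0.001–6.5 µCi/g). Results are µg eq/g, with LLOQ 0.037 µg eq/g.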

Thymus [11] = assay: Biodistribution in male Sprague-Dawley rat thymus at 5 mg/kg, po administered as single dose measured after 72 hrs
Method in brief: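 Fasted male SD rats (225-252 g) each received one oral gavage dose of [14C]apixaban, 5 mg/kg (100 μCi/kg), in 0.5% Tween 80/Labrafil vehicle. One rat was killed per time point, from 0.5 to 168 h. Frozen carcasses were cut into 40 µm sagittal whole-body sections and read by QWBA phosphor imaging against [14C]glucose calibrants. Results are in µg apixaban eq/g; BLQ <0.037 µg eq/g.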

Brain [12] = assay: Biodistribution in male Sprague-Dawley rat brain at 5 mg/kg, po administered as single dose measured after 72 hrs
Rattus norvegicus [13] = assay: Biodistribution in fetal brain of pregnant Sprague-Dawley rat at 5 mg/kg, po administered as single dose measured after 4 hrs
Method in brief: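 Pregnant SD rats received a single oral gavage of [14C]apixaban at 5 mg/kg (100 μCi/kg; 1.0 mg/mL, 20 μCi/mL in 0.5% Tween 80/Labrafil) after fasting, one dam per time point. Frozen carcasses were cut into 40 µm sagittal sections and read by phosphor-imaging QWBA against [14C]glucose standards. Fetal tissue radioactivity is reported as µg eq/g, with LLOQ 0.037 µg eq/g.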

Blood [14] = assay: Biodistribution in female Sprague-Dawley rat blood at 5 mg/kg, po administered as single dose measured after 4 hrs; method in brief: as §2
Spleen [15] = assay: Biodistribution in male Sprague-Dawley rat spleen at 5 mg/kg, po administered as single dose measured after 0.5 hrs; method in brief: as §3
Brain [16] = assay: Biodistribution in male Sprague-Dawley rat brain at 5 mg/kg, po administered as single dose measured after 8 hrs
Thymus [17] = assay: Biodistribution in male Sprague-Dawley rat thymus at 5 mg/kg, po administered as single dose measured after 0.5 hrs; method in brief: as §3
Adrenal gland [18] = assay: Biodistribution in male Sprague-Dawley rat adrenal gland at 5 mg/kg, po administered as single dose measured after 4 hrs; method in brief: as §2
Rattus norvegicus [19] = assay: Biodistribution in female Sprague-Dawley rat pituitary gland at 5 mg/kg, po administered as single dose measured after 24 hrs; method in brief: as §4
Thymus [20] = assay: Biodistribution in pregnant Sprague-Dawley rat thymus at 5 mg/kg, po administered as single dose measured after 1 hr
Blood [21] = assay: Biodistribution in female Sprague-Dawley rat blood at 5 mg/kg, po administered as single dose measured after 1 hr; method in brief: as §2
Spleen [22] = assay: Biodistribution in pregnant Sprague-Dawley rat spleen at 5 mg/kg, po administered as single dose measured after 4 hrs
Muscle tissue [23] = assay: Biodistribution in male Sprague-Dawley rat muscle at 5 mg/kg, po administered as single dose measured after 8 hrs; method in brief: as §3
Thymus [24] = assay: Biodistribution in pregnant Sprague-Dawley rat thymus at 5 mg/kg, po administered as single dose measured after 24 hrs; method in brief: as §1
Harderian gland = assay: Biodistribution in female Sprague-Dawley rat harderian gland at 5 mg/kg, po administered as single dose measured after 0.5 hrs; method in brief: as §2
Rattus norvegicus [25] = assay: Biodistribution in fetal brain of pregnant Sprague-Dawley rat at 5 mg/kg, po administered as single dose measured after 24 hrs; method in brief: as §4

Radiolabel recovery (Rattus norvegicus [1]): 0.48 ugequiv/g
Radiolabel recovery (Rattus norvegicus [2]): < 0.037 ugequiv/g
Radiolabel recovery (Pancreas [3]): 0.09 ugequiv/g
Radiolabel recovery (Muscle tissue [4]): 0.08 ugequiv/g
Radiolabel recovery (Adrenal gland [5]): 0.18 ugequiv/g
Radiolabel recovery (Rattus norvegicus [6]): 0.16 ugequiv/g
Radiolabel recovery (Adrenal gland [7]): 0.9 ugequiv/g
Radiolabel recovery (Pancreas [8]): 0.55 ugequiv/g
Radiolabel recovery (Pancreas [9]): 0.62 ugequiv/g
Radiolabel recovery (Blood [10]): Not detected assumed BLQ
Radiolabel recovery (Thymus [11]): Not detected assumed BLQ
Radiolabel recovery (Brain [12]): < 0.037 ugequiv/g
Radiolabel recovery (Rattus norvegicus [13]): 0.06 ugequiv/g
Radiolabel recovery (Blood [14]): 0.35 ugequiv/g
Radiolabel recovery (Spleen [15]): 0.18 ugequiv/g
Radiolabel recovery (Brain [16]): < 0.037 ugequiv/g
Radiolabel recovery (Thymus [17]): 0.16 ugequiv/g
Radiolabel recovery (Adrenal gland [18]): 0.76 ugequiv/g
Radiolabel recovery (Rattus norvegicus [19]): Not detected assumed BLQ
Radiolabel recovery (Thymus [20]): 0.58 ugequiv/g
Radiolabel recovery (Blood [21]): 0.88 ugequiv/g
Radiolabel recovery (Spleen [22]): 0.47 ugequiv/g
Radiolabel recovery (Muscle tissue [23]): 0.06 ugequiv/g
Radiolabel recovery (Thymus [24]): Not detected assumed BLQ
Radiolabel recovery (Harderian gland): 0.4 ugequiv/g
Radiolabel recovery (Rattus norvegicus [25]): Not detected assumed BLQ
SMILES: COc1ccc(-n2nc(C(N)=O)c3c2C(=O)N(c2ccc(N4CCCC[14C]4=O)cc2)CC3)cc1
